Source: ChEMBL document CHEMBL3352573 (Bioorg Med Chem, 2014)

Molecular target: Melanocortin receptor 4 (Homo sapiens, UniProt P32245)
Sequence (P32245 whole entry): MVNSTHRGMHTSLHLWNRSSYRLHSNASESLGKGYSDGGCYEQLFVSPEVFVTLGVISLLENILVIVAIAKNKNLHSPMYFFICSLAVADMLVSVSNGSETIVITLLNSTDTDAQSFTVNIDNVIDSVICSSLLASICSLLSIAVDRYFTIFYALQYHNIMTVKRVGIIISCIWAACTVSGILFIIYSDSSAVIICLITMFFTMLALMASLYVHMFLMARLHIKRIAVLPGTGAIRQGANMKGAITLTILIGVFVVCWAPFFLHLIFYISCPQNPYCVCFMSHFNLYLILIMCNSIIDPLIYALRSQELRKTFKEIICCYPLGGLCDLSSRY
Assay: Displacement of Eu-DTPA-NDP-a-MSH chelate from human melanocortin-4 receptor expressed in HEK293 cells after 1 hr by competitive DELFIA assay
Type: cell-based
How it was run: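 HEK293 cells stably carrying hMC4R (pcDNA3.1) were grown in DMEM plus 10% FBS, seeded at 12,000 cells/well and cultured 3 days. Whole cells were competed with unlabeled ligand against 10 nM (final) Eu-DTPA-NDP-α-MSH in binding medium (DMEM, 1 mM 1,10-phenanthroline, bacitracin, leupeptin, 0.3% BSA) for 1 h at 37 °C, in quadruplicate. EC50 and Hill slope came from variable-slope sigmoidal fits.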
Work on CCCC[C@H](NC(=O)CNC(=O)[C@@H]1CCCN1C(=O)CNC(=O)[C@@H]1CCCN1C(=O)CNC(=O)[C@@H]1CCCN1C(=O)CNC(=O)[C@@H]1CCCN1C(=O)CNC(=O)[C@@H]1CCCN1C(=O)CNC(=O)[C@@H]1CCCN1C(=O)CNC(=O)[C@@H]1CCCN1C(=O)CNC(=O)[C@@H]1CCCN1C(=O)CNC(=O)[C@@H]1CCCN1C(=O)[C@H](Cc1c[nH]c2ccccc12)NC(=O)[C@H](CCCNC(=N)N)NC(=O)[C@@H](Cc1ccccc1)NC(=O)[C@H](Cc1cnc[nH]1)NC(=O)[C@H](CCC(=O)O)NC(=O)[C@H](CCCC)NC(=O)[C@H](CO)NC(C)=O)C(=O)N[C@H]1CC(=O)NCCCC[C@@H](C(N)=O)NC(=O)[C@H](Cc2c[nH]c3ccccc23)NC(=O)[C@H](CCCNC(=N)N)NC(=O)[C@@H](Cc2ccc3ccccc3c2)NC(=O)[C@H](Cc2cnc[nH]2)NC1=O yielded an EC50 of 2 nM.
For CCCC[C@H](NC(=O)CNC(=O)[C@@H]1CCCN1C(=O)CNC(=O)[C@@H]1CCCN1C(=O)CNC(=O)[C@@H]1CCCN1C(=O)CNC(=O)[C@@H]1CCCN1C(=O)CNC(=O)[C@@H]1CCCN1C(=O)CNC(=O)[C@@H]1CCCN1C(=O)[C@H](Cc1c[nH]c2ccccc12)NC(=O)[C@H](CCCNC(=N)N)NC(=O)[C@@H](Cc1ccccc1)NC(=O)[C@H](Cc1cnc[nH]1)NC(=O)[C@H](CCC(=O)O)NC(=O)[C@H](CCCC)NC(=O)[C@H](CO)NC(C)=O)C(=O)N[C@H]1CC(=O)NCCCC[C@@H](C(N)=O)NC(=O)[C@H](Cc2c[nH]c3ccccc23)NC(=O)[C@H](CCCNC(=N)N)NC(=O)[C@@H](Cc2ccc3ccccc3c2)NC(=O)[C@H](Cc2cnc[nH]2)NC1=O, the EC50 was 4.1 nM.

Test system: not listed separately
Assay: Retention time of the compound by reverse-phase HPLC method
Type: physicochemical
How it was run: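 Analytical reverse-phase HPLC on a C18 column (Jupiter 5U C18 300A), 10–40% acetonitrile with 0.1% TFA linear over 30 min at 1 mL/min, UV detection at 220 and 280 nm.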
Molecule CCCC[C@H](NC(C)=O)C(=O)N[C@H]1CC(=O)NCCCC[C@@H](C(=O)N2CCC[C@H]2C(=O)NCC(=O)N2CCC[C@H]2C(=O)NCC(=O)N2CCC[C@H]2C(=O)NCC(=O)N2CCC[C@H]2C(=O)NCC(=O)N2CCC[C@H]2C(=O)NCC(=O)N2CCC[C@H]2C(=O)NCC(=O)N2CCC[C@H]2C(=O)NCC(=O)N2CCC[C@H]2C(=O)NCC(=O)N2CCC[C@H]2C(=O)NCC(=O)N2CCC[C@H]2C(=O)NCC(=O)N2CCC[C@H]2C(=O)NCC(=O)N2CCC[C@H]2C(=O)NCC(=O)N[C@@H](CCCC)C(=O)N[C@H]2CC(=O)NCCCC[C@@H](C(N)=O)NC(=O)[C@H](Cc3c[nH]c4ccccc34)NC(=O)[C@H](CCCNC(=N)N)NC(=O)[C@@H](Cc3ccc4ccccc4c3)NC(=O)[C@H](Cc3cnc[nH]3)NC2=O)NC(=O)[C@H](Cc2c[nH]c3ccccc23)NC(=O)[C@H](CCCNC(=N)N)NC(=O)[C@@H](Cc2ccc3ccccc3c2)NC(=O)[C@H](Cc2cnc[nH]2)NC1=O has a Retention_time of 13.1 min.
CCCC[C@H](NC(=O)COCC(=O)NCCCOCCOCCOCCCNC(=O)COCC(=O)NCCCOCCOCCOCCCNC(C)=O)C(=O)N[C@H]1CC(=O)NCCCC[C@@H](C(N)=O)NC(=O)[C@H](Cc2c[nH]c3ccccc23)NC(=O)[C@H](CCCNC(=N)N)NC(=O)[C@@H](Cc2ccc3ccccc3c2)NC(=O)[C@H](Cc2cnc[nH]2)NC1=O gave a Retention_time of 12.5 min.
For CCCC[C@H](NC(C)=O)C(=O)N[C@H]1CC(=O)NCCCC[C@@H](C(=O)NCCCOCCOCCOCCCNC(=O)COCC(=O)N[C@@H](CCCC)C(=O)N[C@H]2CC(=O)NCCCC[C@@H](C(N)=O)NC(=O)[C@H](Cc3c[nH]c4ccccc34)NC(=O)[C@H](CCCNC(=N)N)NC(=O)[C@@H](Cc3ccc4ccccc4c3)NC(=O)[C@H](Cc3cnc[nH]3)NC2=O)NC(=O)[C@H](Cc2c[nH]c3ccccc23)NC(=O)[C@H](CCCNC(=N)N)NC(=O)[C@@H](Cc2ccc3ccccc3c2)NC(=O)[C@H](Cc2cnc[nH]2)NC1=O, the Retention_time was 14 min.
With CCCC[C@H](NC(C)=O)C(=O)N[C@H]1CC(=O)NCCCC[C@@H](C(=O)NCCCOCCOCCOCCCNC(=O)COCC(=O)N2CCC[C@H]2C(=O)NCC(=O)N2CCC[C@H]2C(=O)NCC(=O)N2CCC[C@H]2C(=O)NCC(=O)NCCCOCCOCCOCCCNC(=O)COCC(=O)N[C@@H](CCCC)C(=O)N[C@H]2CC(=O)NCCCC[C@@H](C(N)=O)NC(=O)[C@H](Cc3c[nH]c4ccccc34)NC(=O)[C@H](CCCNC(=N)N)NC(=O)[C@@H](Cc3ccc4ccccc4c3)NC(=O)[C@H](Cc3cnc[nH]3)NC2=O)NC(=O)[C@H](Cc2c[nH]c3ccccc23)NC(=O)[C@H](CCCNC(=N)N)NC(=O)[C@@H](Cc2ccc3ccccc3c2)NC(=O)[C@H](Cc2cnc[nH]2)NC1=O the Retention_time was 13.6 min.
Molecule CCCC[C@H](NC(=O)CNC(=O)[C@@H]1CCCN1C(=O)CNC(=O)[C@@H]1CCCN1C(=O)CNC(=O)[C@@H]1CCCN1C(=O)CNC(=O)[C@@H]1CCCN1C(=O)CNC(=O)[C@@H]1CCCN1C(=O)CNC(=O)[C@@H]1CCCN1C(=O)CNC(=O)[C@@H]1CCCN1C(=O)CNC(=O)[C@@H]1CCCN1C(=O)CNC(=O)[C@@H]1CCCN1C(=O)[C@H](Cc1c[nH]c2ccccc12)NC(=O)[C@H](CCCNC(=N)N)NC(=O)[C@@H](Cc1ccccc1)NC(=O)[C@H](Cc1cnc[nH]1)NC(=O)[C@H](CCC(=O)O)NC(=O)[C@H](CCCC)NC(=O)[C@H](CO)NC(C)=O)C(=O)N[C@H]1CC(=O)NCCCC[C@@H](C(N)=O)NC(=O)[C@H](Cc2c[nH]c3ccccc23)NC(=O)[C@H](CCCNC(=N)N)NC(=O)[C@@H](Cc2ccc3ccccc3c2)NC(=O)[C@H](Cc2cnc[nH]2)NC1=O has a Retention_time of 12 min.
Work on CCCC[C@H](NC(=O)CNC(=O)[C@@H]1CCCN1C(=O)CNC(=O)[C@@H]1CCCN1C(=O)CNC(=O)[C@@H]1CCCN1C(=O)CNC(=O)[C@@H]1CCCN1C(=O)CNC(=O)[C@@H]1CCCN1C(=O)CNC(=O)[C@@H]1CCCN1C(C)=O)C(=O)N[C@H]1CC(=O)NCCCC[C@@H](C(N)=O)NC(=O)[C@H](Cc2c[nH]c3ccccc23)NC(=O)[C@H](CCCNC(=N)N)NC(=O)[C@@H](Cc2ccc3ccccc3c2)NC(=O)[C@H](Cc2cnc[nH]2)NC1=O yielded a Retention_time of 11.9 min.
CCCC[C@H](NC(=O)COCC(=O)NCCCOCCOCCOCCCNC(=O)CNC(=O)[C@@H]1CCCN1C(=O)CNC(=O)[C@@H]1CCCN1C(=O)CNC(=O)[C@@H]1CCCN1C(=O)COCC(=O)NCCCOCCOCCOCCCNC(C)=O)C(=O)N[C@H]1CC(=O)NCCCC[C@@H](C(N)=O)NC(=O)[C@H](Cc2c[nH]c3ccccc23)NC(=O)[C@H](CCCNC(=N)N)NC(=O)[C@@H](Cc2ccc3ccccc3c2)NC(=O)[C@H](Cc2cnc[nH]2)NC1=O gave a Retention_time of 12.3 min.
For CCCC[C@H](NC(C)=O)C(=O)N[C@H]1CC(=O)NCCCC[C@@H](C(=O)N2CCC[C@H]2C(=O)NCC(=O)N2CCC[C@H]2C(=O)NCC(=O)N2CCC[C@H]2C(=O)NCC(=O)N2CCC[C@H]2C(=O)NCC(=O)N2CCC[C@H]2C(=O)NCC(=O)N2CCC[C@H]2C(=O)NCC(=O)N2CCC[C@H]2C(=O)NCC(=O)N2CCC[C@H]2C(=O)NCC(=O)N2CCC[C@H]2C(=O)NCC(=O)N[C@@H](CCCC)C(=O)N[C@H]2CC(=O)NCCCC[C@@H](C(N)=O)NC(=O)[C@H](Cc3c[nH]c4ccccc34)NC(=O)[C@H](CCCNC(=N)N)NC(=O)[C@@H](Cc3ccc4ccccc4c3)NC(=O)[C@H](Cc3cnc[nH]3)NC2=O)NC(=O)[C@H](Cc2c[nH]c3ccccc23)NC(=O)[C@H](CCCNC(=N)N)NC(=O)[C@@H](Cc2ccc3ccccc3c2)NC(=O)[C@H](Cc2cnc[nH]2)NC1=O, the Retention_time was 13.2 min.
CCCC[C@H](NC(=O)COCC(=O)NCCCOCCOCCOCCCNC(C)=O)C(=O)N[C@H]1CC(=O)NCCCC[C@@H](C(N)=O)NC(=O)[C@H](Cc2c[nH]c3ccccc23)NC(=O)[C@H](CCCNC(=N)N)NC(=O)[C@@H](Cc2ccc3ccccc3c2)NC(=O)[C@H](Cc2cnc[nH]2)NC1=O showed a Retention_time of 12.5 min.
CCCC[C@H](NC(C)=O)C(=O)N[C@H]1CC(=O)NCCCC[C@@H](C(=O)NCCCOCCOCCOCCCNC(=O)COCC(=O)NCCCOCCOCCOCCCNC(=O)COCC(=O)N[C@@H](CCCC)C(=O)N[C@H]2CC(=O)NCCCC[C@@H](C(N)=O)NC(=O)[C@H](Cc3c[nH]c4ccccc34)NC(=O)[C@H](CCCNC(=N)N)NC(=O)[C@@H](Cc3ccc4ccccc4c3)NC(=O)[C@H](Cc3cnc[nH]3)NC2=O)NC(=O)[C@H](Cc2c[nH]c3ccccc23)NC(=O)[C@H](CCCNC(=N)N)NC(=O)[C@@H](Cc2ccc3ccccc3c2)NC(=O)[C@H](Cc2cnc[nH]2)NC1=O gave a Retention_time of 13.9 min.
With CCCC[C@H](NC(=O)CNC(=O)[C@@H]1CCCN1C(=O)CNC(=O)[C@@H]1CCCN1C(=O)CNC(=O)[C@@H]1CCCN1C(=O)CNC(=O)[C@@H]1CCCN1C(=O)CNC(=O)[C@@H]1CCCN1C(=O)CNC(=O)[C@@H]1CCCN1C(=O)CNC(=O)[C@@H]1CCCN1C(=O)CNC(=O)[C@@H]1CCCN1C(=O)CNC(=O)[C@@H]1CCCN1C(=O)CNC(=O)[C@@H]1CCCN1C(=O)CNC(=O)[C@@H]1CCCN1C(=O)CNC(=O)[C@@H]1CCCN1C(C)=O)C(=O)N[C@H]1CC(=O)NCCCC[C@@H](C(N)=O)NC(=O)[C@H](Cc2c[nH]c3ccccc23)NC(=O)[C@H](CCCNC(=N)N)NC(=O)[C@@H](Cc2ccc3ccccc3c2)NC(=O)[C@H](Cc2cnc[nH]2)NC1=O the Retention_time was 11.9 min.
Work on CCCC[C@H](NC(=O)CNC(=O)[C@@H]1CCCN1C(=O)CNC(=O)[C@@H]1CCCN1C(=O)CNC(=O)[C@@H]1CCCN1C(=O)CNC(=O)[C@@H]1CCCN1C(=O)CNC(=O)[C@@H]1CCCN1C(=O)CNC(=O)[C@@H]1CCCN1C(=O)[C@H](Cc1c[nH]c2ccccc12)NC(=O)[C@H](CCCNC(=N)N)NC(=O)[C@@H](Cc1ccccc1)NC(=O)[C@H](Cc1cnc[nH]1)NC(=O)[C@H](CCC(=O)O)NC(=O)[C@H](CCCC)NC(=O)[C@H](CO)NC(C)=O)C(=O)N[C@H]1CC(=O)NCCCC[C@@H](C(N)=O)NC(=O)[C@H](Cc2c[nH]c3ccccc23)NC(=O)[C@H](CCCNC(=N)N)NC(=O)[C@@H](Cc2ccc3ccccc3c2)NC(=O)[C@H](Cc2cnc[nH]2)NC1=O yielded a Retention_time of 12 min.
Work on CCCC[C@H](NC(=O)CNC(=O)[C@@H]1CCCN1C(=O)CNC(=O)[C@@H]1CCCN1C(=O)CNC(=O)[C@@H]1CCCN1C(=O)CNC(=O)[C@@H]1CCCN1C(=O)CNC(=O)[C@@H]1CCCN1C(=O)CNC(=O)[C@@H]1CCCN1C(=O)CNC(=O)[C@@H]1CCCN1C(=O)CNC(=O)[C@@H]1CCCN1C(=O)CNC(=O)[C@@H]1CCCN1C(C)=O)C(=O)N[C@H]1CC(=O)NCCCC[C@@H](C(N)=O)NC(=O)[C@H](Cc2c[nH]c3ccccc23)NC(=O)[C@H](CCCNC(=N)N)NC(=O)[C@@H](Cc2ccc3ccccc3c2)NC(=O)[C@H](Cc2cnc[nH]2)NC1=O yielded a Retention_time of 11.9 min.
